Data published in the EternaBench riboswitch data.

System: MS2 coat protein
Experiment: apparent Kd, MS2 coat protein; higher = weaker binding; RNA-MaP array
Outline: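 Apparent Kd is the median of per-cluster binding-curve fits for designed RNAs transcribed from sequenced DNA templates on an Illumina sequencing chip. The RNAs were incubated at room temperature with fluorescently labeled MS2 coat protein at 1.5 nM to 3 μM, with or without input ligand, and designs measured on fewer than 10 clusters were excluded.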

[1] = designed as: OFF switch for flavin mononucleotide, no ligand
[2] = ligand present: flavin mononucleotide, designed as: OFF switch for flavin mononucleotide
[3] = designed as: ON switch for flavin mononucleotide, no ligand
[4] = ligand present: flavin mononucleotide, designed as: ON switch for flavin mononucleotide
[5] = designed as: ON switch for theophylline, no ligand
[6] = ligand present: theophylline, designed as: ON switch for theophylline
[7] = designed as: OFF switch for theophylline, no ligand
[8] = ligand present: theophylline, designed as: OFF switch for theophylline
[9] = designed as: ON switch for tryptophan, no ligand
[10] = ligand present: tryptophan, designed as: ON switch for tryptophan

Sequence	apparent Kd [1] [nM]	apparent Kd [2] [nM]	other results
AUCAAUGAUCGACAUGAGGAUCACCCAUGUGCUUGGCGACUAAGAAGGGCCAGGCCACCAAGGCGGCAGGAUAUUAGUAGGACC	84.2	24.3	
AUCACCUUCAAGAAGGUCCCAUACAUGAGGAUCACCCAUGUAAACAAAAUAAUAUGAAAUAAAAGGAAGGAUAUUGAACCAUGA			apparent Kd [3]: 55.1 nM; apparent Kd [4]: 30.3 nM
AUCAUAAGAGUAGGAUAUCGACAUGAGGAUCACCCAUGUACCUUGGAUGACCGCUAAUGGUUUAUCGAGAAGGACUUUUCCUCC	8.2	10.2	
AUCGCAGAUGUAAGGAUAUUAGUGUAGCAACGGUCAAAGAAGGAACAUGAGGAUCACCCAUGUGGUAGAUAAAU	19	15.2	
AUGGAACAUGAGGAUCACCCAUGUGAUGAUACCAGAUUAACGCUUAUCCCUUGGCAGCAUGUCCGCCCUCAACCUGUGGCGUAUU			apparent Kd [5]: 22.2 nM; apparent Kd [6]: 26.1 nM
AUGGAACAUGAGGAUCACCCAUGUUAGGAUAUCGGCGAAGGGAGUUUUAUACUCACUGCGAGAAGGAACGUGAC	25.2	18.7	
AUGUAGAAUCUAGGAUAUGCGAGAAACUGCGAAGCAGAAGGAGACUUGUACAUGAGGAUCACCCAUGUCCCGGGCGUCCCAACU	17.7	24.2	
AUUAACUGGUAAGAUACCAGAGUCGGGAUCUACAUGAGGAUCACCCAUGUUCUAAAGUCGCUCCCUUGGCAGCUUCAAUGAGUCG			apparent Kd [5]: 35.3 nM; apparent Kd [6]: 36 nM
AUUGUGUAAGGAUAUUAUAGAAGAGGUAGGCAACUUCUGAAUAAGAAGGUACAUGAGGAUCACCCAUGUUCAAU	11.7	12.1	
AUUUCAAACAUGAGGAUCACCCAUGUCAAGUUUGAGCAACUAAGAAGGUCAGAUCCAUAAGCACUGAAGGAUAUUAAGAGGUAC	31.8	22	
CAACAGGAGCAGAAGGUCCAACUCAUAAAUACGGAAGGAUAUGCGUGACCAACUAAAGAAACAUGAGGAUCACCCAUGUAAGCG			apparent Kd [3]: 10.7 nM; apparent Kd [4]: 7.53 nM
CAACCACACAUAAGGCAAGGACAUGAGGAUCACCCAUGUGGUAGAAGGCAUCCUAAUGCGGACGAUGAGGAUAUACGACGUGCA	75.5	50	
CAACUAAAGGAGAAGGCUAACAUGAGGAUCACCCAUGUCCGCGUGUCCGCUUAUAAUGCGCGCAUAGAGGAUAUCCCAAGUUUA			apparent Kd [3]: 21.4 nM; apparent Kd [4]: 13.6 nM
CAAGUCGGCAAGGAUAUGAAACGUAUUACAGAUUCAGAAGGUGCUACAUGAGGAUCACCCAUGUGGUCAAUACC	6.76	13.1	
CACCCGUCGACUUAGGAUAUACUGUUGUGAACAUGAGGAUCACCCAUGUAUUAAGCUAGAACGAAGUAGAAGGAAGUUUUCCUUGC			apparent Kd [3]: 15.6 nM; apparent Kd [4]: 13.1 nM
CAGGGAAGAUGAGGAUAUCAUAGGAGGAUAUGUCGACACAUGAGGAUCACCCAUGUCGCUUACGUUGAGAAGGCAUUGACGUGU	13.2	11.3	
CAGUAAGUAGGAUAUGUAUCAAGCUACAUGAGGAUCACCCAUGUGAACCCUAACAGCUGAACAGAAGGACUGUGUG	156	198	
CAUACGCCGCAGAAGGAAGGACAGACAUGAGGAUCACCCAUGUACACCGGUUUAUUGGGUGCACCUUAGGAUAUGCAAAAGAAC			apparent Kd [3]: 268 nM; apparent Kd [4]: 132 nM
CAUUACCAUGUUAGGAUAUCCUGCGGAAUUGCCCUGGAGAAGGAACAUGAGGAUCACCCAUGUGCACAAACAAC	17.6	26.1	
CCACUACAUGAGGAUCACCCAUGUCAGGAUAUCAACCACGCCUCUCCUUGGACGUAGAUGAGAAGGGACGUGGG	16.7	28.2	
CCCUCGUUAUAGAAGGUCACAUUAAAUAAACAUGAAGGAUAUAUACCCAUUACACAUGAGGAUCACCCAUGUUAGGGCUGGCAU	14.2	13.6	
CCGACACAGAAGAAGGCUUUUGGUCUUAGCAGAAGAGGAUAUUCCUGUGUUCCGCGUACAUGAGGAUCACCCAUGUGUGAGCAC	6.59	7.46	
CCGCGACCUGAGAAGGGCUGCCAAGGGAGACACAUGAGGAUCACCCAUGUCGGGUGGUCCUGCUAGCAGGAUAUCAUCGCAGGA	173	225	
CGAACAUGAGGAUCACCCAUGUGUUUCCUUGGUAGACGACAUAGAAGGGCCGUAAAUUACAGCGGGCAGGAUAUAUGACUUAAG	164	137	
CGAAUAUAGGCUACGUGUCAUUGAGGCGAUACCAGAUUAUGCCAGAUCCCUUGGCAGCGCCAAACAUGAGGAUCACCCAUGUUCA			apparent Kd [7]: 22.1 nM; apparent Kd [8]: 29.3 nM
CGAGCAAGAGGAUAUACGAAGACGGUAUGAGUCAACCUCAAACAUGAGGAUCACCCAUGUAGAAGGCUUCUCAU	7.46	9.74	
CGCAAGAUCUUAGGAUAUCUGUGAGCCAAGACUAGAGAAGGAAGGAGGCUGUGCAACAUGAGGAUCACCCAUGUAUCCCGUGCA	39.7	35.4	

Sequence	apparent Kd [1] [nM]	apparent Kd [2] [nM]	other results
CGCCGUGAUUAGAAGGGUGGUGGGAAUCUUAUCACAGGAUAUAAAUAGGGCCGCUACAUGAGGAUCACCCAUGUCCUCCGGUCA	200	165	
CGGCGGGACUCACAUGAGGAUCACCCAUGUUUAAAGGGUCAAAAGGAUAUGAAAACAGCAAGUAAUCAGAAGGUUUACCUAGUG	14.5	15.8	
CGGUCCACUGAGAAGGCUCACUCCAUGCCGAGGAGAGGAUAUCAAACCUAUAUUGCACGCAGCGAACAUGAGGAUCACCCAUGU			apparent Kd [3]: 11 nM; apparent Kd [4]: 8.73 nM
CGUGAUACUGGUAUACUCUGAAGAUCAAUUCGAGGACCGGUACGGCCGCCACUCGUUAGUAGACAUGAGGAUCACCCAUGUUAGU			apparent Kd (designed as: OFF switch for tryptophan, no ligand): 20 nM; apparent Kd (ligand present: tryptophan, designed as: OFF switch for tryptophan): 22.5 nM
CGUUGACAUGAGGAUCACCCAUGUUCCCUAGCCACAGGAUAUCGACGCGUGCUCGCUAGACGAGAAGGGUGGUAAA			apparent Kd [3]: 30.4 nM; apparent Kd [4]: 11.7 nM
CUCCUACAUGAGGAUCACCCAUGUGAGGAUAUCUCCCAGUGGGAAUAGUUUCCAUGGAAGAGAAGGCACAGUGA	24.4	30.9	
CUGACGAGCUUUUUGUCAGGUUGUGUAGAUACCAGUUCUCUGGUGAACCCUUGGCAGCUAACAACAUGAGGAUCACCCAUGUGAU			apparent Kd [7]: 83.7 nM; apparent Kd [8]: 326 nM
CUGCGCUCGAAGAAGGGCUGCCACAUGAGGAUCACCCAUGUCACUGACACCGAAGUUAGAAAGUAGCAGGAUAUUCAGGGUCCU			apparent Kd [3]: 49.2 nM; apparent Kd [4]: 32.4 nM
CUUAAGUGAGGAUAUCGUGGGACUACAUUAAUGAGAAUCAGCGAGAAGGCACAUGAGGAUCACCCAUGUGGUAA	18.6	76.2	
CUUCUGAAAGCAAUGGGAUCUGUUAUUGAUACCAGCAUCUGAUUUUGCCCUUGGCAGCAAGAAACAUGAGGAUCACCCAUGUGGC			apparent Kd [7]: 19.5 nM; apparent Kd [8]: 61.2 nM
GAAACAUUCCCGAGUUUCUACAUGAGGAUCACCCAUGUCCCAUAGGAUAUCUCUACCAGCCGCCGAGAGAAGGAUGUAGUCACU			apparent Kd [3]: 185 nM; apparent Kd [4]: 148 nM
GAACAUGAGGAUCACCCAUGUGCUAUUGGGAAUCGCGCUACAUAGGAUAUAGAGGCGACUGUACUCUAGAAGGAUGCUAGUUUC	38.3	37.8	
GAACCGUUUGAGAAGGUACACAUUCAGGUCGGUACUGGACAUGAGGAUCACCCAUGUGCCGGUGGUAAGGAUAUCAGAUGAGCU	10.5	10.4	
GAAGACAUGAGGAUCACCCAUGUUACACACCGAGGACCGGUACGGCCGCCACUCGUAGGCCCUCGGCUCACCUGAGAUCCGCAUC			apparent Kd [9]: 23.8 nM; apparent Kd [10]: 22.6 nM
GACGAGGAACCAAAGGAUAUACACAUAAACACAUGAGGAUCACCCAUGUAUUAGAGGAUAAACAUGUAGAAGGUUGAUACGGCGUG			apparent Kd [3]: 48.7 nM; apparent Kd [4]: 36.9 nM
GACGAGUAGACGGCCGCCACUAUGCUGCGCAGCCCUAGAAACGCACAUGAGGAUCACCCAUGUCUUAGGACCGGGUCGAACUUAA			apparent Kd [9]: 78.5 nM; apparent Kd [10]: 65.7 nM
GACUACCAGUAAGGAUAUGCUCUUAUAAAAGGAGCAGAAGGUACCUGUGACGCCUACGGGCGACAUGAGGAUCACCCAUGUUCU			apparent Kd [3]: 692 nM; apparent Kd [4]: 386 nM
GAGUACUGGUUAGGGAGAAAUACAUGAGGAUCACCCAUGUCCAGAAGGAUUCAGUAAGUGCCGGAAUAGGAUAUGGAACUAAAA			apparent Kd [3]: 246 nM; apparent Kd [4]: 105 nM
GAUCGUUGGGAGGAUAUCCGCAAGUCCAGGGAGGGAGAAGGCCCAACAUGAGGAUCACCCAUGUAGAAGCGCAU	51	77.6	
GAUCUGUGAGGAUAUUGUUAGAGCAUUCAACCAUCGAAUGCCAAGAAGGCACAUGAGGAUCACCCAUGUAGACA	7.9	10.4	
GAUGGCCUAGGAUAUACGCGUUGGUUGGCUCGUCACGAUACACAUGAGGAUCACCCAUGUAGAAGGAGGAGAGU	10.5	11.7	
GCAAAAUACAUGAGGAUCACCCAUGUUAAGUGGGCCUGAACAAGAAGGCAGCAAAUUUUAUUUUCUGAGGAUAUUGGCAUAUAU	30.2	36.8	
GCAAUACAUGAGGAUCACCCAUGUUUUAGAUACGAAGGAUAUGUGUAAGCGUACUAAUGUACAGAAGGUCGGAUUU			apparent Kd [3]: 13.1 nM; apparent Kd [4]: 9.26 nM
GCACAACAUGAGGAUCACCCAUGUCGAGAUACCAGAACAUAUAUAUUCCCUUGGCAGCUCACACCUUUAAUGUAAAAUUCUUUGG			apparent Kd [5]: 12.7 nM; apparent Kd [6]: 14.5 nM
GCAUUAGGGUAAGGAUAUUGAAUUAAACAUGGCAAAGUAAUUUUUGACAUGAGGAUCACCCAUGUCAAGAAGGUACUCAUUCAU	6.08	5.74	
GCCAGCAGUACAUGAGGAUCACCCAUGUCCCUUGUACUUUUAUAGGAUAUACGAGUGGCUACCAUGUAGAAGGAUAGAAUUGUC	932	606	
GCCCGUUAUUAGAAGGGUAUUCGGAUAUGCAUUCCUUACAUGAGGAUCACCCAUGUACCGCGAGUACAGGAUAUAAAACCGCCA	75.2	69.7	
